# Results taken from ChEMBL document CHEMBL1124326, “Synthesis and P-388 antitumor properties of the four diastereomeric 1-hydroxy-3,4-diaminocyclohexane-Cl2PtII complexes” (J Med Chem, 1989).
# Where “and” joins values, the source holds several entries; their conditions need not be identical. Equal values may be shown once.
# How the values were obtained:
# Format in all cases: functional, organism-based
# Mus musculus [1] = experiment: Antineoplastic activity in P-388-infected CDF1 mice, administered intraperitoneally at a dose (10 mg/kg), calculated as Percent treated /control (T/C).
# Summary of the method: (§1)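 P-388 leukaemia cells (1 × 10^6 per animal) implanted into the peritoneal cavity of CDF1 recipient mice. Drug reconstituted in 0.3% Klucel and given ip on a day 1 schedule. Survival checked daily for at least 30 days; survival time expressed as percent treated/control (T/C).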
# Mus musculus [2] = experiment: Antineoplastic activity in P-388-tumor cell infected CDF1 mice, administered intraperitoneally at a dose (10 mg/kg), calculated as Median survival time (MST); summary of the method: as §1
# Mus musculus [3] = experiment: Antineoplastic activity in P-388-tumor cell infected CDF1 mice, administered intraperitoneally at a dose (3mg/kg), calculated as Median survival time (MST); summary of the method: as §1
# Mus musculus [4] = experiment: Antineoplastic activity in P-388-infected CDF1 mice, administered intraperitoneally at a dose (1.5 mg/kg), calculated as Percent treated /control (T/C).; summary of the method: as §1
# Mus musculus [5] = experiment: Antineoplastic activity in P-388-tumor cell infected CDF1 mice, administered intraperitoneally at a dose (1.5 mg/kg), calculated as Median survival time (MST); summary of the method: as §1
# Mus musculus [6] = experiment: Antineoplastic activity in P-388-infected CDF1 mice, administered intraperitoneally at a dose (3mg/kg), calculated as Percent treated /control (T/C).; summary of the method: as §1
# Mus musculus [7] = experiment: Antineoplastic activity in P-388-tumor cell infected CDF1 mice, administered intraperitoneally at a dose (6 mg/kg), calculated as Median survival time (MST); summary of the method: as §1
# Mus musculus [8] = experiment: Antineoplastic activity in P-388-infected CDF1 mice, administered intraperitoneally at a dose (6 mg/kg), calculated as Percent treated /control (T/C).; summary of the method: as §1
Substance,T/C (Mus musculus [1]),MST (Mus musculus [2]),MST (Mus musculus [3]) [days],T/C (Mus musculus [4]) [%],MST (Mus musculus [5]) [days],T/C (Mus musculus [6]) [%],MST (Mus musculus [7]) [days],T/C (Mus musculus [8]) [%]
"1-Hydroxy-3,4-diaminocyclohexane-Cl2-Platinum II Complex",161% and 141%,15.8 days and 13.8 days,,,,,,
CISPLATIN,,,18.5,158,15.5,188,24.5,249
